# KCNK9 inh = KCNK9 potassium channel inhibitors, primary screen, HEK293 cells, thallium flux | Potassium channel subfamily K member 9 (Homo sapiens), Q9NPC2 | FluxOR thallium flux fluorescence; hits give low values | B-score at 10 µM | 1.2% of 310,000 active | AID 488922, 2010;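 active = ratio B-score over 3 SD below the library mean, with starting fluorescence within 5 SD of its mean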;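 note: negative B-score means less thallium flux so channel inhibition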
# KCNQ1 pot = potentiators or activators of KCNQ1 channel, primary screen, cell-based, thallium flux, high-throughput | Potassium voltage-gated channel subfamily KQT member 1 (Homo sapiens), P51787 | CHO-K1 KCNQ1, thallium flux FluxOR fluorescence; hits give high values | B-score at 10 µM | 0.35% of 310,000 active;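 active = fluorescence ratio B-score, a plate-corrected score, at least three library SD, with initial intensity B-score within 5 SD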
#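 Doses: Single concentration per compound, DMSO matched to controls | Test system: KCNQ1-transfected CHO-K1 cells | Timing: 90 min dye loading and 20 min compound exposure, both at room temperature | Measured by: Kinetic FluxOR thallium fluorescence, 10-s 1-Hz baseline, 110-s post-stimulus read | Medium: Assay buffer with matched DMSO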
# hERG protect = hERG rescue from dofetilide block, primary screen, cell-based, CHO-hERG, FluxOR thallium flux, dofetilide IC70; 0.51% of 310,000 active; activation (rescue from dofetilide block), less the hit threshold, % at 10 µM; dofetilide IC70 present; Voltage-gated inwardly rectifying potassium channel KCNH2 (Homo sapiens), Q12809;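 active = activation above the mean of controls blocked by dofetilide plus 5 SD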;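 note: thallium influx through hERG after potassium depolarization seen as dye fluorescence rise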
# KCNQ1 block = inhibitors of human KCNQ1 channel, primary screen, cell-based, thallium flux, high-throughput; Potassium voltage-gated channel subfamily KQT member 1 (Homo sapiens), P51787; CHO-K1 KCNQ1, FluxOR thallium flux fluorescence; hits give high values; B-score at 10 µM; 1.3% of 310,000 active; AID 2642, 2010;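 active = compounds whose thallium flux B-score, printed positive for inhibition, exceeds three library SD while starting fluorescence stays within three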;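 note: channel opened by potassium depolarization with thallium stimulus after 20 min compound exposure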
# KCNK3 block = human KCNK3 channel inhibitors, primary screen, CHO cells, FluxOR thallium flux, B-score; Potassium channel subfamily K member 3 (Homo sapiens), O14649; FluxOR fluorescence; hits give low values; B-score at 10 µM; 0.84% of 340,000 active;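 active = B-score under library mean minus 4 SD, starting fluorescence ratio at most library mean plus 5 SD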;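 note: more negative B-score means stronger inhibition of thallium flux through KCNK3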
# Target sequence (O14649 whole entry, looked up): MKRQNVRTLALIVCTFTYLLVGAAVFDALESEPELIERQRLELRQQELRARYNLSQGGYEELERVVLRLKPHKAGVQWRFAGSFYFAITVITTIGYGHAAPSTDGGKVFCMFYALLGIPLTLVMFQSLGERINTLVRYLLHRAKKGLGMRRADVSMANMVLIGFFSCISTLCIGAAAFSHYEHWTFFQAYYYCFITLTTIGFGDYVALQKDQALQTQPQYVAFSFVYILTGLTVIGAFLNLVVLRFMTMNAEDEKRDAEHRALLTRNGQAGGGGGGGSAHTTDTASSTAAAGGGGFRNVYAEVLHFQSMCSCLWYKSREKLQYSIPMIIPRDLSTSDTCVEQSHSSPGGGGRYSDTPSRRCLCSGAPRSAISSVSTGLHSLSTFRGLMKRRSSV
# KCNK9 inh conf = KCNK9 potassium channel inhibitors, confirmation, HEK293 cells, thallium flux, duplicate | 43% of 4,900 active | inhibition, % at 10 µM | FluxOR thallium flux fluorescence | AID 492992, 2010 | shares compounds with KCNK9 inh;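 active = thallium signal inhibited by more than 5 SD of the compound-free buffer control wells, on both duplicate plates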;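 note: 0% = assay buffer control wells without compound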
# Kir21 sel = mouse Kir2.1 channel inhibition, confirmation, selectivity assay for KCNK9 modulator project, cell-based, HEK293, thallium flux. shares compounds with KCNK9 inh. Kir2.1 cells, FluxOR thallium flux fluorescence. 4% of 4,900 active. AID 492993, 2010. inhibition, % at 10 µM;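 active = thallium signal drop more than 5 SD beyond the mean of the no-compound control wells, seen in both duplicate plates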;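 note: signal is fluorescence rise after thallium addition divided by baseline fluorescence; plate controls were assay buffer only for no effect and full block by chlorpromazine control for full effect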
# KCNK9 uninduced = thallium flux in non-induced HEK293 cells, confirmation, counter-screen for KCNK9 inhibitor project, cell-based, second counter screen, non-induced KCNK9-HEK293; shares compounds with KCNK9 inh; FluxOR thallium flux; inhibition, % at 10 µM; 40% of 4,900 active; AID 492997, 2010;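 active = thallium signal drop beyond 5 SD of the untreated control mean, on both duplicate plates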;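 note: plate controls were buffer only IC0 wells for no effect and SID17386958 at its maximal inhibitory level for full effect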
# * = called active by the depositor; i = inactive; / = no result given. Hits are enriched below; roughly 3.1% of the tested compounds scored in any of these assays.
SMILES,KCNK9 inh,KCNQ1 pot,hERG protect,KCNQ1 block,KCNK3 block,KCNK9 inh conf,Kir21 sel,KCNK9 uninduced
CCc1ccc(/C=C\C(=O)N2CCCC2)cc1,i,i,-6,i,i,/,/,/
Cc1ccc(C2(c3ccccc3)NC(=O)N(CC(=O)NC3(C#N)CCCC3)C2=O)cc1C (configuration not stated),/,/,/,/,i,/,/,/
CCCN(CC(=O)Nc1cccc(Br)c1)CC(=O)Nc1ccc(F)c(F)c1F,-15*,i,-4,i,i,72%*,i,50%*
CCN1/C(=C/c2cc[n+](CCCS(=O)(=O)[O-])c3ccccc23)Sc2ccccc21,i,i,-8,i,i,/,/,/
COc1ccc(/C=C/C(O)=C2/C(=O)NC3(C)CC2c2ccccc2O3)c(OC)c1OC (configuration not stated),i,i,-5,i,i,/,/,/
CC(C)(C)c1ccc(OCCOc2ccc(C(C)(C)C)cc2NC=O)c(NC=O)c1,-8.2*,i,-9,i,i,34%*,i,i
C[C@@H](C(=O)NCc1ccccc1)[C@H]1C[C@]1(C)[C@H](NC(=O)OCc1ccccc1)c1ccccc1,-9.2*,i,-8,i,i,49%*,i,i
O=C(O)CN1C(=O)/C(=C\c2cc(Br)ccc2OCc2ccccc2Cl)SC1=S,i,i,-10,i,i,/,/,/
O=C(N/N=C/c1ccncc1)c1ccccc1OCc1ccc(Br)cc1,-8.9*,i,-9,i,i,i,i,i
CCCCc1cc(=O)oc2cc(C)cc(OC(C)C(=O)NCc3ccncc3)c12 (configuration not stated),i,i,-6,i,i,/,/,/
CC(=O)Nc1sc(C)c(C)c1C(=O)OCC(=O)N(C)c1c(N)n(Cc2ccccc2)c(=O)[nH]c1=O,i,i,-11,i,i,/,/,/
Cc1ccc(Oc2c(C=O)c3ccccc3n2C)cc1,/,/,/,/,i,/,/,/
COc1ccc(-c2c([C@H]3[C@@H]4C=CCC[C@@]4(C)C(=O)N3Cc3ccccc3)ccc3ccccc23)cc1OC,i,i,-18,i,i,i,i,i
COc1ccc(C)cc1N=Nc1ccc(O)c2ncccc12,i,i,-7,i,i,/,/,/
O=C(c1ccc(Cl)c(S(=O)(=O)N2CCCC2)c1)N1CCN(Cc2ccccc2)CC1,/,/,/,/,i,/,/,/
Cc1cc(C)cc(NC2=CC(=O)CC(c3ccco3)C2)c1 (configuration not stated),-12*,i,-6,i,i,37%*,i,24%*
Cc1ccc(Cn2cc(SCC(=O)Nc3nccs3)c3ccccc32)cc1,i,i,-1,i,i,i,i,i
COc1ccc(S(=O)(=O)N2CCC3(CC2)CC(=O)c2ccccc2O3)cc1OC,i,i,-11,i,i,/,/,/
CC(NC(=O)C1CCN(S(=O)(=O)c2cccs2)CC1)c1cccc(Cl)c1 (configuration not stated),/,/,/,/,i,/,/,/
CSCCC(NS(=O)(=O)c1ccc(Cl)cc1)C(=O)OCc1c(Cl)cccc1Cl (configuration not stated),-9.2*,i,-14,i,i,36%*,i,36%*
CC(C)[C@H](NC(=O)c1ccccc1)C(=O)OCC(=O)c1c(N)n(C)c(=O)n(C)c1=O,/,/,/,/,i,/,/,/
CC(C)(C)c1cc(C2=CSC3=NCCN23)cc(C(C)(C)C)c1O,i,i,-16,i,i,/,/,/
O=S(=O)(Nc1nc2ccccc2nc1N1CCc2ccccc2C1)c1ccc(Cl)cc1,-12*,i,-11,i,i,46%*,i,i
Cc1ccc(C)c(NC(=S)N/N=C2/CCCCc3ccccc32)c1,i,i,-4,i,i,i,i,i
CN(CCc1ccccc1)C(=O)c1cc(COc2ccc(F)cc2Cl)on1,i,i,-8,i,i,i,i,i
SMILES,KCNK9 inh,KCNQ1 pot,hERG protect,KCNQ1 block,KCNK3 block,KCNK9 inh conf,Kir21 sel,KCNK9 uninduced
COc1cc(Cl)ccc1OCc1cc(C(=O)NCC(C)c2ccccc2)no1 (configuration not stated),i,i,-8,i,i,i,i,i
Cc1ccc(NC(=S)N/N=C2/CCCCc3ccccc32)cc1,i,8*,-5,i,i,i,i,i
Cc1ccc(C(=O)n2nc(-c3ccccc3)nc2NCc2ccco2)cc1,i,i,-8,i,i,/,/,/
Cc1ccc(-c2nnc(N3CCCCC3)c3ccccc23)cc1S(=O)(=O)NCC1CCCO1 (configuration not stated),-12*,i,-20,i,i,i,i,i
CCN(c1ccccc1)S(=O)(=O)c1ccc(OC)c(NC(=O)c2cc(Cl)ccn2)c1,/,/,/,/,i,/,/,/
CC(=O)Nc1nnc(S(=O)(=O)N2CCN(c3ccc(Cl)cc3[N+](=O)[O-])CC2)s1,i,i,-4,i,i,/,/,/
O=C(CSc1ccc(Cl)cc1)N1CCN(c2ncc(C(F)(F)F)cc2Cl)CC1,i,i,-6,i,i,i,i,i
Cc1cc2nc(CCN(C(=S)NCC3CCCO3)C3CCCC3)[nH]c2cc1C (configuration not stated),i,i,-11,i,i,/,/,/
CCc1cc(C(=O)N2CCN(C(=O)c3ccco3)CC2)sc1C,i,i,-7,i,i,/,/,/
CCCN(CCC)C(=O)CC(c1ccccc1)C1CCOC(C)(C)C1 (configuration not stated),i,i,-18,i,i,/,/,/
Cc1ccc(S(=O)(=O)N(C)C)cc1-n1c(SCC(=O)Nc2ccc(F)cc2)nc2ccccc2c1=O,-9.7*,i,-6,i,i,50%*,i,24%*
Cc1ccc(C(=O)Nc2ccc3c(c2)OCO3)cc1S(=O)(=O)N1CCCC1,i,i,-4,i,i,/,/,/
COc1cccc(NC(=O)C(Sc2nnc(Nc3ccccc3C)s2)c2ccccc2)c1 (configuration not stated),-9.1*,i,-7,i,i,i,i,38%*
COc1ccc2cc(C(=O)C3CCCN(C(=O)/C=C/c4ccccn4)C3)ccc2c1 (configuration not stated),i,i,-5,i,i,i,i,i
